Activity calls are given as the source filed them. The rule behind the calls is not given here.
Columns and labels:
[1] = molecular target: T1, DNA topoisomerase 1 (Homo sapiens) (UniProt P11387); assay: Inhibition of camptothecin-induced poisoning effect of human topoisomerase 1 assessed as suppression of CPT-induced 117 bp DNA cleavage by SDS-PAGE analysis
T1 sequence (whole entry): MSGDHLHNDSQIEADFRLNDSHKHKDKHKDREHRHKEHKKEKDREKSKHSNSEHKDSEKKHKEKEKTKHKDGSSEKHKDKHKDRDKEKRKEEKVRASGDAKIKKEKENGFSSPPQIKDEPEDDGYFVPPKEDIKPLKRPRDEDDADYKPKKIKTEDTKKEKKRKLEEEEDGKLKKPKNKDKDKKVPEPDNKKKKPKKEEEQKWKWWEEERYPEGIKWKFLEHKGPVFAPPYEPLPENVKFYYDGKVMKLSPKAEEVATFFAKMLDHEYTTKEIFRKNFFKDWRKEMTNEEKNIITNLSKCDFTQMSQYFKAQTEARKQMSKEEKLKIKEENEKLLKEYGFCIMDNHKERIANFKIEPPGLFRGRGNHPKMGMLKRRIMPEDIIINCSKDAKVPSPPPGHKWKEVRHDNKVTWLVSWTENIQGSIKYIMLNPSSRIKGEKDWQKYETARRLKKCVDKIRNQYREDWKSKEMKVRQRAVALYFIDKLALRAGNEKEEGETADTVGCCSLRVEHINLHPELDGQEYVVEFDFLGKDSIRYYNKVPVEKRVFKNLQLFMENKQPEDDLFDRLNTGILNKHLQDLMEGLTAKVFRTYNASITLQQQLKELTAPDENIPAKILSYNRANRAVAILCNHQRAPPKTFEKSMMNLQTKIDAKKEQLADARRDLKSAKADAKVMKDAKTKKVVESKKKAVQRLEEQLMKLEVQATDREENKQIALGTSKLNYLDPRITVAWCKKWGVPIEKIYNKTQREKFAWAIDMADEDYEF

[2] = molecular target: T1, DNA topoisomerase 1 (Homo sapiens); assay: Inhibition of human recombinant topoisomerase 1-mediated relaxation of supercoiled pUC19 DNA assessed as formation of nicked DNA at 0.1 to 5 uM using ethidium bromide staining by agarose gel electrophoresis
Summary of the method: (§1)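 Supercoiled pUC19 plasmid (130 ng) was incubated with 4 units of human recombinant Top1 at 37 °C for 45 min in relaxation buffer (50 mM Tris pH 7.8, 50 mM KCl, 10 mM MgCl2, 1 mM DTT, 1 mM EDTA, 1 mM ATP) with increasing compound concentrations. Products were resolved on 1% agarose at room temperature, 2 h at 120 V, then stained with ethidium bromide and imaged under UV.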

Calf thymus DNA [3] = assay: Binding affinity to calf thymus DNA by circular dichroism analysis; format: nucleic-acid assay; conditions: Bos taurus
HT-29 [4] = assay: Cytotoxicity against human HT-29 cells after 72 hrs by MTS assay; format: functional, cell-based; conditions: HT-29, 72 h
[5] = molecular target: T1, DNA topoisomerase 1 (Homo sapiens); assay: Inhibition of human recombinant topoisomerase 1 assessed as cleavage of 117-mer DNA fragment at 20 to 50 uM using ethidium bromide staining by agarose gel electrophoresis analysis
[6] = molecular target: DNA topoisomerase 2-alpha (Homo sapiens) (UniProt P11388); assay: Inhibition of human topoisomerase 2 assessed as formation of nicked form of supercoiled pUC19 DNA at 50 uM after 45 mins using ethidium bromide staining by agarose gel analysis
[7] = molecular target: DNA topoisomerase 2-alpha (Homo sapiens) (UniProt P11388); assay: Inhibition of human topoisomerase 2 assessed as formation of linear form of supercoiled pUC19 DNA at 50 uM after 45 mins using ethidium bromide staining by agarose gel analysis
Calf thymus DNA [8] = assay: Binding affinity to calf thymus DNA at 20 uM by UV-vis spectrophotometry analysis; format: nucleic-acid assay; conditions: Bos taurus
Nucleic Acid = assay: Binding affinity to 265 bp of 3'-end-radio-labelled DNA fragment at 0.5 to 5 uM treated 15 mins before Dnase 1-mediated digestion by footprinting assay; format: nucleic-acid assay
Summary of the method: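 DNase I footprinting. It was equilibrated with compound for 15 min at 37 °C, then digested 3 min with DNase I (0.01 unit/ml) in 20 mM NaCl, 2 mM MgCl2, 2 mM MnCl2, pH 7.3. Samples were lyophilised, denatured at 90 °C and run on an 8% denaturing polyacrylamide gel.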

[9] = molecular target: T1, DNA topoisomerase 1 (Homo sapiens); assay: Inhibition of human recombinant topoisomerase 1 assessed as cleavage of 117-mer DNA fragment at 0.5 to 5 uM using ethidium bromide staining by agarose gel electrophoresis analysis
[10] = molecular target: T1, DNA topoisomerase 1 (Homo sapiens); assay: Inhibition of human recombinant topoisomerase 1-mediated relaxation of supercoiled pUC19 DNA assessed as formation of nicked DNA at 1 to 50 uM using ethidium bromide staining by agarose gel electrophoresis; summary of the method: as §1
HT-29 [11] = assay: Cell cycle arrest in human HT-29 cells at G2/M phase at 0.1 to 2.5 uM after 48 hrs using propidium iodide staining by FACS analysis; format: functional, cell-based
Summary of the method: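 Exponentially growing HT-29 colon carcinoma cells (300,000 per well) were plated for 24 h, then exposed to 0.1, 1 or 2.5 µM compound for 48 h. Cells were fixed, stained with propidium iodide and analysed by flow cytometry (FACScan).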

Chain of DNA topoisomerase 2-alpha (Homo sapiens) (P11388 whole entry): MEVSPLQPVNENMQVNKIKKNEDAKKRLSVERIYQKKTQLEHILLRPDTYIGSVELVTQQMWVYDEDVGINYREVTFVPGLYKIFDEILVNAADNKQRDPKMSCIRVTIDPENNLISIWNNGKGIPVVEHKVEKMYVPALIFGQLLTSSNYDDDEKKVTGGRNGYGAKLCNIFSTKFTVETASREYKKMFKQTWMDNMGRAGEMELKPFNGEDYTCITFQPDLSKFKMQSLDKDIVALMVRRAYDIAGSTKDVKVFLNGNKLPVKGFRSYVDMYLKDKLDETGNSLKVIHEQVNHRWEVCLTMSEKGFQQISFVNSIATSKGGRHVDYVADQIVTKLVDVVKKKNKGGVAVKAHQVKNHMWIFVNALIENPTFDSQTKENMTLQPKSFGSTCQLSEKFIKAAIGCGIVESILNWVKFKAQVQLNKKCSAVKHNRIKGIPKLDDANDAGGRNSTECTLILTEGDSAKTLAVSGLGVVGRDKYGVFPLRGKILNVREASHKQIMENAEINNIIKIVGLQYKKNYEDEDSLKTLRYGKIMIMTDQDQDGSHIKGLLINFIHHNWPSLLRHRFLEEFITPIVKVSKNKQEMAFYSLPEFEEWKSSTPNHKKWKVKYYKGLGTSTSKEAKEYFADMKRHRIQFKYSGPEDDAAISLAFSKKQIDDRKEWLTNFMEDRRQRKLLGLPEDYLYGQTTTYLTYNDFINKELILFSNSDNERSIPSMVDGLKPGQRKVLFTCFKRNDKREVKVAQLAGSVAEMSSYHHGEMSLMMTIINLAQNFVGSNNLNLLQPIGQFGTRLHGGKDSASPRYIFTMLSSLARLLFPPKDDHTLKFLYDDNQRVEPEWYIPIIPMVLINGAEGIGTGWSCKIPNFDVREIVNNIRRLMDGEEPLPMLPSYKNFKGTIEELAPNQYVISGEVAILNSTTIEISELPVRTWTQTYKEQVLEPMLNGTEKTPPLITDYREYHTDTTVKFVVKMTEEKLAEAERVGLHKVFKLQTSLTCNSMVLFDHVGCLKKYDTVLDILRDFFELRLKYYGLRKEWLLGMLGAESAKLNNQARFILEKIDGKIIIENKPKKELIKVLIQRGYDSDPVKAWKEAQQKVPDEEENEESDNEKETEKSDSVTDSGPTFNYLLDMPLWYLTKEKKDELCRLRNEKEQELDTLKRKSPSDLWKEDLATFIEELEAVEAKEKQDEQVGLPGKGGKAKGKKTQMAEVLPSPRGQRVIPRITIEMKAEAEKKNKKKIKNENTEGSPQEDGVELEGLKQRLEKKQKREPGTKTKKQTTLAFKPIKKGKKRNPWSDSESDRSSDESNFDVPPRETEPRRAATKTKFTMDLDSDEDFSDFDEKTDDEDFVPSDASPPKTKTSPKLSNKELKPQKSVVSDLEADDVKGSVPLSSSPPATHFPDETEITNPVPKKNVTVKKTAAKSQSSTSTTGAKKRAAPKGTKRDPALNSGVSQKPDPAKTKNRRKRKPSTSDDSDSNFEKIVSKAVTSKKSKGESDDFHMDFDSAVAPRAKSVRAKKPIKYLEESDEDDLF

| SMILES | inhibition [1] | Top1 relaxation inhibition (qualitative call) [2] | Activity (Calf thymus DNA [3]) | IC50 (HT-29 [4]) [µM] | inhibition [5] | inhibition [6] | inhibition [7] | Activity (Calf thymus DNA [8]) | inhibition (Nucleic Acid) | inhibition [9] | Topoisomerase 1 inhibition (active/inactive) [10] | Activity (HT-29 [11]) |
| --- | --- | --- | --- | --- | --- | --- | --- | --- | --- | --- | --- | --- |
| COc1cc2c(NCCCN(C)C)nc3c4cccnc4ccc3c2cc1OC | Dose-dependent effect | Active | Active | 3.33 | inactive | inactive | inactive | Active | Active | – | – | – |
| CCN(CC)CCCNc1nc2c3ccncc3ccc2c2cc(OC)c(OC)cc12 | Dose-dependent effect | Active | Active | 5.47 | inactive | inactive | inactive | Active | inactive | – | – | – |
| COc1cc2c(=O)n(CCN(C)C)c3c4ccncc4ccc3c2cc1OC | Dose-dependent effect | – | Active | 1.42 | – | – | – | Active | – | inactive | Active | – |
| CN(C)CCCn1c(=O)c2cc3c(cc2c2ccc4cnccc4c21)OCO3 | Dose-dependent effect | Active | Active | 0.24 | inactive | inactive | inactive | Active | Active | – | – | Active |
| CCN(CC)CCn1c(=O)c2cc3c(cc2c2ccc4cnccc4c21)OCO3 | Dose-dependent effect | Active | Active | 0.23 | inactive | inactive | inactive | Active | Active | – | – | Active |
| COc1cc2c[n+](C)c3c4cc5c(cc4ccc3c2cc1OC)OCO5 [NITIDINE CHLORIDE] | – | Active | Active | 2.75 | – | inactive | inactive | Active | – | inactive | – | – |
| COc1cc2c(=O)n(CCN(C)C)c3c4cccnc4ccc3c2cc1OC | Dose-dependent effect | – | Active | 1.66 | – | – | – | Active | – | inactive | Active | – |
| CN(C)CCCNc1nc2c3ccncc3ccc2c2cc3c(cc12)OCO3 | Dose-dependent effect | Active | Active | 7.62 | inactive | inactive | inactive | Active | inactive | – | – | – |
| CN(C)CCNc1nc2c3cccnc3ccc2c2cc3c(cc12)OCO3 | Dose-dependent effect | Active | Active | 0.11 | inactive | inactive | inactive | Active | Active | – | – | Active |
| COc1cc2c(NCCN(C)C)nc3c4cccnc4ccc3c2cc1OC | Dose-dependent effect | Active | Active | 0.97 | inactive | inactive | inactive | Active | Active | – | – | – |
| COc1cc2c(NCCCN(C)C)nc3c4ccncc4ccc3c2cc1OC | – | Active | Active | 3.14 | inactive | inactive | inactive | Active | inactive | – | – | – |
| CN(C)CCn1c(=O)c2cc3c(cc2c2ccc4ncccc4c21)OCO3 | Dose-dependent effect | Active | Active | 0.12 | inactive | inactive | inactive | Active | Active | – | – | Active |
| COc1cc2c(=O)n(CCCN(C)C)c3c4ccncc4ccc3c2cc1OC | Dose-dependent effect | – | Active | 6.11 | – | – | – | Active | – | inactive | Active | – |
| CCN(CC)CCn1c(=O)c2cc(OC)c(OC)cc2c2ccc3cnccc3c21 | Dose-dependent effect | – | Active | 1.82 | – | – | – | Active | – | inactive | Active | – |
| COc1cc2c(=O)n(CCCN(C)C)c3c4cccnc4ccc3c2cc1OC | Dose-dependent effect | – | Active | 4.98 | – | – | – | Active | – | – | Active | – |
| CN(C)CCCn1c(=O)c2cc3c(cc2c2ccc4ncccc4c21)OCO3 | Dose-dependent effect | Active | Active | 0.23 | inactive | inactive | inactive | Active | Active | – | – | Active |
| CN(C)CCNc1nc2c3ccncc3ccc2c2cc3c(cc12)OCO3 | Dose-dependent effect | Active | Active | 0.07 | inactive | inactive | inactive | Active | Active | – | – | Active |
| CCN(CC)CCn1c(=O)c2cc3c(cc2c2ccc4ncccc4c21)OCO3 | Dose-dependent effect | Active | Active | 0.075 | inactive | inactive | inactive | Active | Active | – | – | Active |
| CN(C)CCn1c(=O)c2cc3c(cc2c2ccc4cnccc4c21)OCO3 | Dose-dependent effect | Active | Active | 0.078 | inactive | inactive | inactive | Active | Active | – | – | Active |
| CCN(CC)CCCNc1nc2c3cccnc3ccc2c2cc(OC)c(OC)cc12 | Dose-dependent effect | Active | Active | 5.77 | inactive | inactive | inactive | Active | Active | – | – | – |
